One block for each molecule: values may come before it. The source made the active and inactive calls. The calls are words filed in the database; no cut-off is given here. Non-standard residues stand in square brackets, D forms with d. Residues, ends and D or L forms follow the SMILES beside them. *: point of attachment. Phe(ol) = N[C@H](CO)Cc1ccccc1; Isovaleryl = CC(C)CC(=O)*; Propionyl = CCC(=O)*; Butyryl = CCCC(=O)*
Tests used:
[1] = system: HeLa; assay: Inhibition of autophagic flux in human HeLa cells assessed as increase in LC3-2 level at 100 to 200 uM after 4 to 12 hrs by immunoblot analysis; type: functional, cell-based
Summary of the method: (§1)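 HeLa cells grown in DMEM with 10% FBS, 2 mM glutamine and penicillin/streptomycin, preincubated overnight, then exposed to compound at the indicated final concentrations for 4, 8 or 12 h. Whole-cell RIPA lysates run on SDS-PAGE, transferred to PVDF, blocked in 5% nonfat milk, probed with anti-LC3, anti-SQSTM1, anti-Ub, anti-α3 or anti-β-actin, HRP secondary, ECL detection.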

[2] = system: HeLa; assay: Effect on proteasome subunit alpha-3 protein expression in human HeLa cells at 100 to 200 uM after 4 to 12 hrs by immunoblot analysis; type: functional, cell-based; summary of the method: as §1
[3] = system: HeLa; assay: Inhibition of autophagic flux in human HeLa cells assessed as reduction in autolysosome formation by measuring increase in LC3-2 level at 200 uM after 8 hrs in presence of BafA1 by immunoblot analysis; type: functional, cell-based
Summary of the method: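 HeLa cells grown in normal DMEM to >90% confluence, washed with PBS, then cotreated for 8 h with compound (200 μM) plus bafilomycin A1 (100 nM) in DMEM, or under amino acid depletion in EBSS. Whole-cell RIPA lysates immunoblotted (SDS-PAGE, PVDF, milk block, HRP secondary, ECL); β-actin loading control.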

[4] = system: HeLa; assay: Effect on p62/SQSTM1 protein expression in human HeLa cells at 100 to 200 uM after 4 to 12 hrs by immunoblot analysis; type: functional, cell-based; summary of the method: as §1
[5] = system: HeLa; assay: Effect on polyubiquitin conjugate protein expression in human HeLa cells at 100 to 200 uM after 4 to 12 hrs by immunoblot analysis; type: functional, cell-based; summary of the method: as §1
[6] = target: 26S proteasome (Homo sapiens) (UniProt Q99460+P49721+P20618+P28074+P28062+P28065+P28072+O00487+P25786+P25787+P25788+P25789+P28066+P60900+O14818+Q8TAA3+P40306+A5LHX3+P49720+P28070+Q99436+Q16186+P35998+P62191+P43686+P62333+P17980+P62195+Q13200+O43242+O00232+O00231+Q15008+P51665+Q9UNM6+P55036+P48556+P60896); assay: Inhibition of human 26S proteasome using suc-LLVY-AMC as substrate up to 40 mins by fluorescence assay; type: protein-complex assay
Summary of the method: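 Purified human 26S proteasomes incubated with compound and fluorogenic substrate suc-LLVY-AMC. Substrate hydrolysis followed as AMC fluorescence (RFU) over time.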

[7] = system: HeLa; assay: Inhibition of autophagic flux in human HeLa cells assessed as increase in LC3-2 level after 4 to 12 hrs by immunoblot analysis; type: functional, cell-based; summary of the method: as §1
[8] = system: HeLa; assay: Inhibition of autophagic flux in human HeLa cells assessed as increase in LC3-2 level at 100 to 200 uM after 4 to 12 hrs by immunoblot analysis
[9] = system: HeLa; assay: Inhibition of autophagic flux in human HeLa cells assessed as DQ-BSA quenching at 200 uM after 4 hrs by DAPI staining based fluorescence microscopic method; type: functional, cell-based
Summary of the method: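 HeLa cells on glass coverslips loaded with self-quenching BODIPY–BSA (DQ-BSA, 10 μg/mL) for 1 h, PBS-washed, then exposed to DMSO, EBSS or compound (200 μM) for 4 h. Fixed in 4% paraformaldehyde/PBS 15 min, mounted with DAPI-containing medium. Dequenched DQ-BSA puncta in autolysosomes imaged by fluorescence microscopy.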

Structure (SMILES): CC[C@H](C)[C@H](NC(=O)[C@H](Cc1ccc(O)cc1)NC(=O)CC(C)C)C(=O)N[C@H](CO)CCSC
LC3-II increase (active/not active) [1]: inactive

inhibition [6]: inactive
Structure (SMILES): CCCC(=O)N[C@@H](Cc1ccccc1)C(=O)N[C@H](C(=O)N[C@H](CO)Cc1ccccc1)[C@@H](C)CC (Butyryl-Phe-Ile-[Phe(ol)])
Activity [2]: inactive | inhibition [3]: inactive | Activity [4]: inactive | Activity [5]: inactive | inhibition [7]: Dose-dependent effect | inhibition [8]: Active | inhibition [9]: Active

Structure (SMILES): CC[C@H](C)[C@H](NC(=O)[C@H](Cc1ccccc1)NC(=O)CC(C)C)C(=O)N[C@H](CO)Cc1ccccc1 (Isovaleryl-Phe-Ile-[Phe(ol)])
LC3-II increase (active/not active) [1]: inactive

inhibition [6]: inactive
Structure (SMILES): CC(C)CC(=O)N[C@@H](Cc1ccccc1)C(=O)N[C@H](C(=O)N[C@H](CO)Cc1ccccc1)C(C)C (Isovaleryl-Phe-Val-[Phe(ol)])
Activity [2]: inactive | inhibition [3]: inactive | Activity [4]: inactive | Activity [5]: inactive | inhibition [7]: Dose-dependent effect | inhibition [8]: Active | inhibition [9]: Active

Structure (SMILES): CC[C@H](C)[C@H](NC(=O)[C@H](Cc1ccc(O)cc1)NC(=O)CC(C)C)C(=O)N[C@H](CO)Cc1ccccc1 (Isovaleryl-Tyr-Ile-[Phe(ol)])
LC3-II increase (active/not active) [1]: inactive

Structure (SMILES): CC(C)CC(=O)N[C@@H](Cc1ccc(O)cc1)C(=O)N[C@H](C(=O)N[C@H](CO)Cc1ccccc1)C(C)C (Isovaleryl-Tyr-Val-[Phe(ol)])
LC3-II increase (active/not active) [1]: inactive

Structure (SMILES): CCC(=O)N[C@@H](Cc1ccc(O)cc1)C(=O)N[C@H](C(=O)N[C@H](CO)Cc1ccccc1)[C@@H](C)CC (Propionyl-Tyr-Ile-[Phe(ol)])
LC3-II increase (active/not active) [1]: inactive

Source: ChEMBL document CHEMBL4330170, “Acidiphilamides A-E, Modified Peptides as Autophagy Inhibitors from an Acidophilic Actinobacterium, Streptacidiphilus rugosus” (J Nat Prod, 2019)
